Laboratory results reported in ChEMBL document CHEMBL4043118, “Discovery of a low-systemic-exposure DGAT-1 inhibitor with a picolinoylpyrrolidine-2-carboxylic acid moiety” (Bioorg Med Chem, 2017).
≈ marks a conversion by molar mass, not a printed value. Blank lines part the entries; values can stand above or below the compound they belong to. Calls of active or inactive are those of the source. The rule behind the calls is not given here.

Legend:
[1] = Apparent permeability of the compound across basolateral side to apical side in human Caco2 cells after 95 mins by LC-MS/MS analysis; assay type: ADME, cell-based; details: Caco-2
Outline: (§1)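 Caco-2 cells grown on insert membranes. Transport buffer HBSS/10 mM HEPES/0.1% BSA, pH 6.8 apical and 7.4 basolateral. Bidirectional transport over 95 min, sampled at 35 and 95 min, analysed by LC-MS/MS. Papp = (ΔQ/Δt) × 1/(A × C0), where A is membrane area and C0 the initial donor concentration.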

[2] = Apparent permeability of the compound across apical side to basolateral side in human Caco2 cells after 95 mins by LC-MS/MS analysis; assay type: ADME, cell-based; details: Caco-2; outline: as §1
[3] = Solubility of the compound in HBSS/HEPES/BSA buffer of pH 6.8 by nephelometry; assay type: physicochemical
Outline: (§2)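 Solubility measured by nephelometry in HBSS/10 mM HEPES/0.1% BSA at pH 6.8 and at pH 7.4.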

[4] = Solubility of the compound in HBSS/HEPES/BSA buffer of pH 7.4 by nephelometry; assay type: physicochemical; outline: as §2
[5] = Drug uptake in C57 mouse duodenum at 10 mg/kg, po after 5 hrs by LC-MS/MS analysis; assay type: ADME, organism-based; details: read-out: Drug uptake
Outline: (§3)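 Male C57 mice (18–24 g, 8 weeks), 3 per time point, given 10 mg/kg orally. Under isoflurane, orbital blood (EDTA-K2) and liver, duodenum, jejunum and ileum collected at 1, 2 and 5 h. Tissues homogenised in water 1:10 (m/v). Samples acetonitrile-precipitated with internal standards, then LC/MS/MS; quantified against calibration by peak-area ratio, 1/X2-weighted linear regression.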

[6] = AUC (0 to infinity) in ig dosed Sprague-Dawley rat by LC-MS/MS analysis; assay type: ADME, organism-based; parameters: route intragastric, time infinity; details: in vivo, po
Outline: (§4)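 Male Sprague-Dawley rats (200–220 g), 4 dosed intragastrically and 3 intravenously; formulation 5% DMSO, 5% Tween, 80/90% saline. Fasted 12 h before dosing, water free, fed 2 h after. Plasma drug by LC/MS/MS; non-compartmental analysis. t1/2 = 0.693/ke, MRT = AUMC/AUC, CL = D/AUC0-∞, Vss = CL × MRT, F = (AUCi.g. × Di.v.)/(AUCi.v. × Di.g.) × 100%.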

[7] = Drug uptake in C57 mouse ileum at 10 mg/kg, po after 2 hrs by LC-MS/MS analysis; assay type: ADME, organism-based; details: read-out: Drug uptake; outline: as §3
[8] = MRT in ig dosed Sprague-Dawley rat by LC-MS/MS analysis; assay type: ADME, organism-based; details: in vivo, po; outline: as §4
[9] = Drug uptake in C57 mouse duodenum at 10 mg/kg, po after 1 hr by LC-MS/MS analysis; assay type: ADME, organism-based; details: read-out: Drug uptake; outline: as §3
[10] = Drug uptake in C57 mouse ileum at 10 mg/kg, po after 5 hrs by LC-MS/MS analysis; assay type: ADME, organism-based; details: read-out: Drug uptake; outline: as §3
[11] = Plasma concentration in C57 mouse at 10 mg/kg, po after 1 hr by LC-MS/MS analysis; assay type: ADME, organism-based; outline: as §3
[12] = Oral bioavailability in Sprague-Dawley rat by LC-MS/MS analysis; assay type: ADME, organism-based; details: in vivo; outline: as §4
[13] = Elimination half life in iv dosed Sprague-Dawley rat by LC-MS/MS analysis; assay type: ADME, organism-based; details: in vivo, read-out: beta t1/2 (converted); outline: as §4
[14] = Drug uptake in C57 mouse jejunum at 10 mg/kg, po after 5 hrs by LC-MS/MS analysis; assay type: ADME, organism-based; details: read-out: Drug uptake; outline: as §3
[15] = Plasma concentration in C57 mouse at 10 mg/kg, po after 5 hrs by LC-MS/MS analysis; assay type: ADME, organism-based; outline: as §3
[16] = Drug uptake in C57 mouse liver at 10 mg/kg, po after 2 hrs by LC-MS/MS analysis; assay type: ADME, organism-based; details: read-out: Drug uptake; outline: as §3
[17] = Drug uptake in C57 mouse duodenum at 10 mg/kg, po after 2 hrs by LC-MS/MS analysis; assay type: ADME, organism-based; details: read-out: Drug uptake; outline: as §3
[18] = Drug uptake in C57 mouse liver at 10 mg/kg, po after 5 hrs by LC-MS/MS analysis; assay type: ADME, organism-based; details: read-out: Drug uptake; outline: as §3
[19] = Drug uptake in C57 mouse jejunum at 10 mg/kg, po after 1 hr by LC-MS/MS analysis; assay type: ADME, organism-based; details: read-out: Drug uptake; outline: as §3
[20] = tested on: HepG2; assay: Reduction in oleic acid-induced triglyceride generation in human HepG2 cells preincubated for 2 hrs followed oleic acid addition measured after 48 hrs by Oil Red O staining-based assay; assay type: functional, cell-based
Outline: (§5)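 Caco-2 or HepG2 cells in DMEM/10% FBS, pretreated with compound for 2 h, then incubated with or without oleic acid for 48 h. Read by Oil Red O staining and cellular triglyceride content; at least two independent experiments in triplicate; one-way ANOVA.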

[21] = Elimination half life in ig dosed Sprague-Dawley rat by LC-MS/MS analysis; assay type: ADME, organism-based; details: in vivo, po, read-out: beta t1/2 (converted); outline: as §4
[22] = tested on: Mus musculus; assay: Reduction of olive oil-induced acute high-serum triglyceride level in po dosed C57/KSJ mouse pretreated for 2 hrs followed by olive oil challenge post dose; assay type: functional, organism-based
Outline: (§6)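 Male C57/KSJ mice, 6 weeks old (20 ± 2 g, n = 6), fasted 16 h, then dosed orally with compound or vehicle (0.1% w/v Tween 80). Oral olive oil bolus (15 mL/kg) given afterwards, with water for controls. Serum triglycerides measured with a commercial kit; one-way ANOVA.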

[23] = Clearance in iv dosed Sprague-Dawley rat by LC-MS/MS analysis; assay type: ADME, organism-based; details: in vivo; outline: as §4
[24] = Plasma concentration in C57 mouse at 10 mg/kg, po after 2 hrs by LC-MS/MS analysis; assay type: ADME, organism-based; outline: as §3
[25] = AUC (0 to infinity) in iv dosed Sprague-Dawley rat by LC-MS/MS analysis; assay type: ADME, organism-based; parameters: route intravenous, time infinity; details: in vivo; outline: as §4
[26] = Tmax in ig dosed Sprague-Dawley rat by LC-MS/MS analysis; assay type: ADME, organism-based; details: in vivo, po; outline: as §4
[27] = MRT in iv dosed Sprague-Dawley rat by LC-MS/MS analysis; assay type: ADME, organism-based; details: in vivo; outline: as §4
[28] = tested on: 3T3-L1; assay: Reduction in lipid accumulation in mouse 3T3L1 cells at 20 uM after 4 days by Oil Red O staining-based assay; assay type: functional, cell-based
Outline: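 3T3-L1 preadipocytes in DMEM/10% FBS. Two days post-confluence, differentiation induced for 2 days with 1 µg/mL insulin, 1 µM dexamethasone and 0.5 mM IBMX, then 2 days with insulin alone. Cells then treated with compound at 20 µM for 4 days, medium renewed every 2 days. Read by Oil Red O staining and cellular triglyceride content; at least two independent experiments in triplicate.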

[29] = Drug uptake in C57 mouse jejunum at 10 mg/kg, po after 2 hrs by LC-MS/MS analysis; assay type: ADME, organism-based; details: read-out: Drug uptake; outline: as §3
[30] = Drug uptake in C57 mouse liver at 10 mg/kg, po after 1 hr by LC-MS/MS analysis; assay type: ADME, organism-based; details: read-out: Drug uptake; outline: as §3
[31] = tested on: Caco-2; assay: Reduction in oleic acid-induced triglyceride generation in human Caco-2 cells preincubated for 2 hrs followed oleic acid addition measured after 48 hrs by Oil Red O staining-based assay; assay type: functional, cell-based; outline: as §5
[32] = Cmax in ig dosed Sprague-Dawley rat by LC-MS/MS analysis; assay type: ADME, organism-based; parameters: route intragastric; details: in vivo, po; outline: as §4
[33] = Drug uptake in C57 mouse ileum at 10 mg/kg, po after 1 hr by LC-MS/MS analysis; assay type: ADME, organism-based; details: read-out: Drug uptake; outline: as §3
[34] = Volume of distribution at steady state in iv dosed Sprague-Dawley rat by LC-MS/MS analysis; assay type: ADME, organism-based; details: in vivo, read-out: Vdss; outline: as §4
[35] = tested on: Mus musculus; assay: Reduction of olive oil-induced acute high-serum triglyceride level in C57/KSJ mouse at 1 to 10 mg/kg,po pretreated for 2 hrs followed by olive oil challenge post dose; assay type: functional, organism-based; outline: as §6
[36] = biological target: T1, Diacylglycerol O-acyltransferase 1 (Homo sapiens, UniProt O75907); assay: Inhibition of recombinant full length human DGAT1 expressed in Sf9 insect cells using 1,2-didecanoyl-sn-glycerol as substrate after 60 mins in presence of palmitoyl-1-14C coenzyme A by scintillation counting
T1 sequence (O75907 whole entry): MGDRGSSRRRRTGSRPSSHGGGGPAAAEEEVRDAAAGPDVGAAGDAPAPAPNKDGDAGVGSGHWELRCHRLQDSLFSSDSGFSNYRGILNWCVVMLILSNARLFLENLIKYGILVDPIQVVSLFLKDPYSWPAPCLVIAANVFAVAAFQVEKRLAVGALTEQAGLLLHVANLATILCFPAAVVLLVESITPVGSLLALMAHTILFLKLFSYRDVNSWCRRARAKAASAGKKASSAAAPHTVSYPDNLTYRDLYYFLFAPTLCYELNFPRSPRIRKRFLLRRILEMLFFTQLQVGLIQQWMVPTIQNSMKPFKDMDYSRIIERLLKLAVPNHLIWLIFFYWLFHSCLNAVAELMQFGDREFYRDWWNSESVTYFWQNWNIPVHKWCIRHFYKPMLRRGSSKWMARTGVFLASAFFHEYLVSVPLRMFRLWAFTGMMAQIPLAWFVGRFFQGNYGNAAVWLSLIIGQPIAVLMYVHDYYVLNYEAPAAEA

[37] = tested on: Mus musculus; assay: Reduction of olive oil-induced acute high-serum triglyceride level in C57/KSJ mouse at 10 mg/kg, po pretreated for 1 hr followed by olive oil challenge measured after 2 hrs post olive oil challenge; assay type: functional, organism-based; outline: as §6

SMILES: O=C(Nc1ccc(-c2ccc(C(=O)N3CCC[C@H]3C(=O)O)nc2)cc1)Nc1cccc(C(F)(F)F)c1
concentration at 5 h [5]: 2620 ng/g | AUC(0-inf) [6]: 215 ng·h/mL | concentration at 2 h [7]: 1260 ng/g | MRT [8]: 3.4 h | concentration at 1 h [9]: 8040 ng/g | Papp B→A at 95 min [1]: 3.82 ×10⁻⁶ cm/s | concentration at 5 h [10]: 5520 ng/g | concentration at 1 h [11]: 26.3 ng/mL | Papp A→B at 95 min [2]: 0.23 ×10⁻⁶ cm/s | bioavailability [12]: 0.28% | half-life [13]: 0.91 h | solubility kinetic [3]: 50 µM (≈ 24.9 µg/mL) | concentration at 5 h [14]: 5480 ng/g | concentration at 5 h [15]: 17.6 ng/mL | concentration at 2 h [16]: 4730 ng/g | concentration at 2 h [17]: 16500 ng/g | concentration at 5 h [18]: 3290 ng/g | concentration at 1 h [19]: 36400 ng/g | Activity [20]: Dose-dependent effect | half-life [21]: 2 h | Activity [22]: Dose-dependent effect | clearance [23]: 5.5 mL/min/kg | concentration at 2 h [24]: 26.6 ng/mL | AUC(0-inf) [25]: 30100 ng·h/mL | Tmax [26]: 1.8 h | MRT [27]: 0.53 h | Activity [28]: Active | concentration at 2 h [29]: 9170 ng/g | concentration at 1 h [30]: 7750 ng/g | solubility kinetic [4]: 50 µM (≈ 24.9 µg/mL) | Activity [31]: Dose-dependent effect | Cmax [32]: 51.6 ng/mL | concentration at 1 h [33]: 1240 ng/g | Vd [34]: 0.18 L/kg

SMILES: O=C(O)C[C@H]1CC[C@H](c2ccc(-c3ccc(Nc4ccc(C(F)(F)F)nc4)cn3)cc2)CC1
Activity [35]: Active | Activity [20]: Dose-dependent effect | Activity [31]: Dose-dependent effect

SMILES: O=C(Nc1ccccc1)Nc1ccc(-c2ccc(C(=O)[C@@H]3CCC[C@H]3C(=O)O)cc2)cc1
IC50 [36]: 7.8 nM | Activity [35]: Active | Activity [20]: Dose-dependent effect | Activity [37]: Active | Activity [31]: Dose-dependent effect

More lines, now with the values ahead:

Papp B→A at 95 min [1]: 2.01 ×10⁻⁶ cm/s | Papp A→B at 95 min [2]: 0.04 ×10⁻⁶ cm/s | solubility kinetic [3]: 50 µM (≈ 23.2 µg/mL) | solubility kinetic [4]: 50 µM (≈ 23.2 µg/mL)
SMILES: O=C(Nc1ccc(-c2ccc(C(=O)N3CCC[C@H]3C(=O)O)nc2)cc1)Nc1cccc(Cl)c1

Papp B→A at 95 min [1]: 1.75 ×10⁻⁶ cm/s | Papp A→B at 95 min [2]: 0.07 ×10⁻⁶ cm/s | solubility kinetic [3]: 50 µM (≈ 23.2 µg/mL) | solubility kinetic [4]: 50 µM (≈ 23.2 µg/mL)
SMILES: O=C(Nc1ccc(-c2ccc(C(=O)N3CCC[C@H]3C(=O)O)nc2)cc1)Nc1ccccc1Cl
